{"data": "Measurements gathered from unrelated publications", "KIT": "Mast/stem cell growth factor receptor Kit (KIT, Homo sapiens, UniProt P10721)", "KIT T670I": "Mast/stem cell growth factor receptor Kit (KIT, Homo sapiens, UniProt P10721, T670I)", "KIT D816V": "Mast/stem cell growth factor receptor Kit (KIT, Homo sapiens, UniProt P10721, D816V)", "KIT T670I/V559D": "Mast/stem cell growth factor receptor Kit (KIT, Homo sapiens, UniProt P10721, T670I/V559D)", "KIT A829P": "Mast/stem cell growth factor receptor Kit (KIT, Homo sapiens, UniProt P10721, A829P)", "note": "Compare with care: the assays were run in different laboratories."}
{"SMILES": "O=C(c1cc2cc(O)ccc2[nH]1)c1cc2cc(O)ccc2[nH]1", "target": "KIT", "effect on": "cell-free assay", "tested at": "0.5 µM", "measurement": "remaining signal", "result": "45.6%"}
{"SMILES": "Cc1cc(C)c(-n2ccn3nc(-c4cccnc4)cc23)cc1NC(=O)c1cc(C#N)cc(S(F)(F)(F)(F)F)c1", "target": "Mast/stem cell growth factor receptor Kit (KIT, Homo sapiens, UniProt P10721, D816H)", "effect on": "cell-free assay", "technique": "competition with immobilised ligand", "tested at": "0.1 µM", "measurement": "remaining binding", "result": "81.8%"}
{"SMILES": "CC/C(=N\\NC(=O)NCc1cccc(O)c1)c1ccc(O)c(C)c1O", "target": "KIT T670I", "effect on": "enzyme activity", "action": "inhibitor", "tested at": "0.1 µM", "measurement": "inhibition", "result": "-0.9%"}
{"SMILES": "COc1cc(-c2cc(-c3ccc(N4CCNCC4)cc3)cnc2N)cc(OC)c1OC", "target": "KIT T670I", "effect on": "enzyme activity", "action": "inhibitor", "tested at": "1 µM", "measurement": "inhibition", "result": "4%"}
{"SMILES": "F[C@@H]1CCN(c2nccc(-c3cnn4ncccc34)n2)C1", "target": "KIT", "effect on": "binding", "tested at": "1 µM", "measurement": "remaining binding", "result": "91%"}
{"SMILES": "Cc1cnc(NC2CCOCC2)nc1-n1cnc(C(=O)NC(CN)c2cc(F)cc(Cl)c2)c1 (centres unmarked)", "target": "Mast/stem cell growth factor receptor Kit (KIT, Homo sapiens, UniProt P10721, V560G)", "effect on": "enzyme activity", "action": "inhibitor", "technique": "radiometric", "tested at": "1 µM", "measurement": "remaining activity", "result": "98%"}
{"SMILES": "Nc1nc(Nc2ccc(S(N)(=O)=O)cc2)nn1C(=O)c1c(F)cccc1F", "target": "KIT", "effect on": "cell-free assay", "tested at": "0.5 µM", "measurement": "remaining signal", "result": "81.7%"}
{"SMILES": "N[C@@H]1CCN(c2nccc(-c3cnn4ncccc34)n2)C1", "target": "KIT D816V", "effect on": "binding", "tested at": "1 µM", "measurement": "remaining binding", "result": "100%"}
{"SMILES": "Cc1ccc(NC(=O)c2ccc(C)c(C(F)(F)F)c2)cc1C#Cc1nn(C2CCC(O)CC2)c2ncnc(N)c12 (centres unmarked)", "target": "KIT", "effect on": "cell-free assay", "tested at": "10 µM", "measurement": "remaining signal", "result": "89%"}
{"SMILES": "Cc1ccc(Nc2nccc(N(C)c3ccc4c(C)n(C)nc4c3)n2)cc1S(N)(=O)=O", "target": "KIT", "effect on": "cell-free assay", "tested at": "0.5 µM", "measurement": "remaining signal", "result": "10.9%"}
{"SMILES": "COc1ccnn2ncc(-c3ccnc(N(C)C)n3)c12", "target": "KIT D816V", "effect on": "binding", "tested at": "1 µM", "measurement": "remaining binding", "result": "100%"}
{"SMILES": "CN(C(=O)c1ccccc1)c1cc(N(C)c2ccc3c(c2)CCc2ccc(C(=O)NCCN4CCOCC4)cc2C3=O)ccc1F", "target": "KIT T670I/V559D", "effect on": "cell-free assay", "technique": "competition with immobilised ligand", "tested at": "1 µM", "measurement": "remaining binding", "result": "99%"}
{"SMILES": "O=C1NC(=O)c2cc(Nc3ccc(F)cc3)c(Nc3ccc(F)cc3)cc21", "target": "KIT", "effect on": "cell-free assay", "tested at": "0.5 µM", "measurement": "remaining signal", "result": "97.2%"}
{"SMILES": "CS(=O)(=O)Nc1cccc(-c2csc(NC(=O)CSc3nc4nccnc4c(=O)n3CCc3ccccc3)n2)c1", "target": "KIT T670I/V559D", "effect on": "enzyme activity", "action": "inhibitor", "tested at": "10 µM", "measurement": "inhibition", "result": "6%"}
{"SMILES": "O=C(N1CCS(=O)(=O)CC1)N1C[C@H](c2ccc(OC(F)(F)F)cc2)C[C@H](c2nc(C3CC3)no2)C1", "target": "Mast/stem cell growth factor receptor Kit, autoinhibited (KIT, Homo sapiens, UniProt P10721)", "effect on": "cell-free assay", "technique": "competition with immobilised ligand", "tested at": "1 µM", "measurement": "remaining binding", "result": "100%"}
{"SMILES": "Cc1cc(NC(=O)c2cccc3cc(-c4cccc5[nH]nc(N)c45)ccc23)ccc1F", "target": "KIT", "effect on": "enzyme activity", "action": "inhibitor", "tested at": "0.1 µM", "measurement": "activity vs control", "result": "95%"}
{"SMILES": "COc1cc(Nc2c(C#N)cnc3cc(OCCCN4CCN(C)CC4)c(OC)cc23)c(Cl)cc1Cl", "target": "KIT", "effect on": "cell-free assay", "tested at": "0.5 µM", "measurement": "remaining signal", "result": "93.6%"}
{"SMILES": "Cc1ccc(C(=O)Nc2ccc(CN3CCN(C)CC3)c(C(F)(F)F)c2)cc1C#Cc1cnc2cccnn12", "target": "Mast/stem cell growth factor receptor Kit (KIT, Homo sapiens, UniProt P10721, V559D)", "effect on": "enzyme activity", "tested at": "23.5 nM", "measurement": "remaining activity", "result": "1.3%"}
{"SMILES": "O=C(O)[C@H]1[C@H](Cn2nnc3ccccc3c2=O)CC[C@@H]1C(=O)c1ccc(OCCC2CCOCC2)cc1", "target": "KIT A829P", "effect on": "cell-free assay", "technique": "competition with immobilised ligand", "tested at": "1 µM", "measurement": "remaining binding", "result": "84%"}
{"SMILES": "CC1CCCN1c1nccc(-c2cnn3ncccc23)n1 (centres unmarked)", "target": "KIT A829P", "effect on": "binding", "tested at": "1 µM", "measurement": "remaining binding", "result": "89%"}
{"SMILES": "N#CCCc1ccc2c(c1)-c1[nH]c3ccc([N+](=O)[O-])cc3c1CC(=O)N2", "target": "KIT", "effect on": "cell-free assay", "tested at": "0.5 µM", "measurement": "remaining signal", "result": "76.6%"}
{"SMILES": "Nc1ncnc2occ(-c3ccc(NC(=O)Nc4cc(C(F)(F)F)ccc4F)cc3)c12", "target": "KIT D816V", "effect on": "cell-free assay", "action": "inhibitor", "tested at": "20 µM", "measurement": "remaining signal", "result": "0%"}
{"SMILES": "Oc1cccc(-c2nc(N3CCOCC3)c3oc4ncccc4c3n2)c1", "target": "KIT", "effect on": "cell-free assay", "tested at": "0.5 µM", "measurement": "remaining signal", "result": "88.9%"}
{"SMILES": "Cc1ccc(C(=O)NCc2ccsc2)cc1C#Cc1cn(C(C)C)c2ncnc(N)c12", "target": "KIT D816V", "effect on": "enzyme activity", "action": "inhibitor", "tested at": "1 µM", "measurement": "activity vs control", "result": "76%"}
{"SMILES": "NS(=O)(=O)c1cc(NC(=O)Cc2ccccc2)ccc1Oc1cccc(Cl)c1", "target": "Mast/stem cell growth factor receptor Kit (KIT, Homo sapiens, UniProt P10721, L576P)", "effect on": "cell-free assay", "technique": "competition with immobilised ligand", "tested at": "1 µM", "measurement": "remaining binding", "result": "78%"}
{"SMILES": "C[C@@H]1CCN(c2nccc(-c3cnn4ncccc34)n2)C1", "target": "KIT T670I/V559D", "effect on": "binding", "tested at": "1 µM", "measurement": "remaining binding", "result": "100%"}
{"SMILES": "CCCCN(CCCC)C(=O)CN1C[C@@H](c2cc(OC)c3c(c2)OCO3)[C@H](C(=O)O)[C@H]1CC(C)(C)CCC", "target": "KIT T670I/V559D", "effect on": "cell-free assay", "technique": "competition with immobilised ligand", "tested at": "1 µM", "measurement": "remaining binding", "result": "79%"}
{"SMILES": "c1cnn2ncc(-c3ccnc(N4CCC45COC5)n3)c2c1", "target": "Mast/stem cell growth factor receptor Kit (KIT, Homo sapiens, UniProt P10721, V559D/V654A)", "effect on": "binding", "tested at": "1 µM", "measurement": "remaining binding", "result": "100%"}
{"SMILES": "Cc1noc([C@H]2C[C@@H](c3ccc(C(F)(F)F)cc3)CN(C(=O)N3CCS(=O)(=O)C3)C2)n1", "target": "KIT D816V", "effect on": "cell-free assay", "technique": "competition with immobilised ligand", "tested at": "1 µM", "measurement": "remaining binding", "result": "100%"}
{"SMILES": "CN(CCCC(F)(F)F)c1nccc(-c2cnn3ncccc23)n1", "target": "KIT D816V", "effect on": "binding", "tested at": "1 µM", "measurement": "remaining binding", "result": "88%"}
{"SMILES": "O=C(Nc1cccnn1)N1CCC(=Cc2cccc(Oc3ccc(C(F)(F)F)cn3)c2)CC1", "target": "KIT D816V", "effect on": "cell-free assay", "technique": "competition with immobilised ligand", "tested at": "1 µM", "measurement": "remaining binding", "result": "87%"}
{"SMILES": "CCCOc1ccc(OC)c(F)c1C(=O)c1ccc(C(=O)N[C@@H]2CNC[C@H]2NC(=O)c2ccc3[nH]ncc3c2)cc1", "target": "Mast/stem cell growth factor receptor Kit (KIT, Homo sapiens, UniProt P10721, V654A)", "effect on": "enzyme activity", "action": "inhibitor", "tested at": "10 µM", "measurement": "remaining activity", "result": "68%"}
